Bioassay records from PubChem BioAssay.
Cneo AK release – causes C. neoformans cell lysis. adenylate kinase release luminescence, 4 h; normalised: neutral wells 0, clomiphene wells 100. lysis activity, % at 15 µM. 0.2% of 360,000 active. AID 651654;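 active means mean lysis activity across replicates of at least 80%, whatever share of replicates individually reach that level; inactive means mean lysis activity below 80%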
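Signal: Adenylate kinase release luminescence | Assay system: Log-phase Cryptococcus neoformans yeast cells | Input: Cells at 5 × 10^6 per mL | Buffer or medium: Fresh YPD growth medium | Compound: Single dose | Schedule: Static 4 h at 37 °C with compound, 1 h detection | Controls: Clomiphene | Read-out: Luminescence rise reflecting yeast cell lysis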
GSIS activator – GLuc luminescence reporter in INS-1E cells, primary screen for activators of glucose-dependent secretion of insulin; INS-1E GLuc reporter insulin secretion, 2-3 h; activation, % at 16.6 µM; 0.61% of 370,000 active;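 active means lowest replicate activation of at least 40%, so every replicate reaches that level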;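 further: 0% = median of neutral control wells and 100% = median of IBMX positive control wells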
dFosB activator – activators of mouse delta FosB homodimer. 0.99% of 340,000 active. AID 493131. purified delta FosB, TAMRA-CDK5 oligo fluorescence polarization; percent of positive-control signal above neutral wells. activation, % at 25 µM;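 active means mean activation above about 17%, with every replicate also reaching it, limit read from the data, passing the limit was not always enough; inconclusive means only one of the two conditions met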
Env fusion inh – blocks HIV Env-driven cell-cell fusion | 1.1% of 360,000 active | AID 651610 | HeLa-JRFL Env/CEM21 cell fusion, luciferase | inhibition, % at 12.3 µM;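 active means mean replicate inhibition score of at least 50 and every replicate individually at or above 50; inconclusive means only one of the two criteria met; inactive means mean below 50 and not all replicates reaching 50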;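 further: 0% = plate neutral controls and 100% = maraviroc near 300 nM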
PAX8 inh HTS – PAX8 transcriptional activity inhibition; RMG-I TPO-luciferase reporter, SteadyGlo, 24 h; 1.2% of 360,000 active; inhibition, % at 12.6 µM;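 active means mean replicate inhibition at least 60% with every replicate also reaching 60%; inconclusive means only one of the two criteria is met; inactive means mean below 60% and not all replicates reaching 60%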;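 further: luciferase light reporting Pax8 driven TPO promoter activity; plate controls were median of neutral control wells for no effect and mitoxantrone controls for full effect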
CDK5 inh – CDK5/p35 (human) kinase inhibition; Recombinant CDK5/p35, ADP-Glo luminescence, 60 min; 0.01% of 330,000 active; inhibition, % at 10 µM;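 active means highest replicate inhibition of at least 50% and at least 75% of replicates reaching 50%; inconclusive means only one of the two criteria met; inactive means both criteria failed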;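 further: plate controls were DMSO neutral control for no effect and GW8510 at 10 µM for full effect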
The depositor's hits bear a star; u = inconclusive; x = no result given; [ ] = another dose, or the depositor's remark. An excerpt weighted towards active compounds, which were near 2.9% of everything screened.

SMILES	Cneo AK release	GSIS activator	dFosB activator	Env fusion inh	PAX8 inh HTS	CDK5 inh
CC1(C(=O)NCC2CCCCC2)CCN1CCc1ccccc1 (stereo not given)	7	80*	x	1	20	x
CNC(=O)C[C@@H]1CC[C@@H]2[C@H](COc3ccc(NC(=O)Nc4ccc(F)c(F)c4)cc3C(=O)N2C)O1	-4	-2	x	2[16.7 µM]	13	x
Cc1cccc(OCc2n(CC(=O)OC3CC(C)CCC3C(C)C)c3ccccc3[n+]2C)c1 (stereo not given)	x	x	10	x	x	-1
CCCCN(CC)c1nc(-c2ccncc2)nc2ccccc12	11	x	-25	64*	x	0
O=Nc1c2cc(-c3ccccc3)[nH]nc-2c2ccccc12	x	5	6	-146	-86	1
Cc1cc(C)n(Cc2ccc(NC(=O)c3ccc(COc4ccccc4Br)cc3)cc2)n1	2	5	1	79*	x	0
CO[C@@H]1CN(C)C(=O)c2cc(NC(=O)c3ccc(Oc4ccccc4)cc3)ccc2OC[C@@H](C)NC[C@@H]1C	2	18	x	2[16.7 µM]	-5	x
CC(=NCCN1CCN(C(C)=C2C(=O)c3ccccc3C2=O)CC1)C1=C(O)CC(C)(C)CC1=O	1	-3	-2	x	101*	1
Cc1cccc(NC(=O)c2ccc(OCc3c(C)noc3C)cc2)c1C	0	137*	0	-13	6	0
CC(=O)c1ccc(N/N=C(/C(N)=O)C2=NC(C)(C)Cc3ccccc32)cc1	0	-16	-3	15	41	37
COC(=O)c1ccccc1-c1ccc(/C=N/NC(=O)c2cc3ccccc3o2)o1	2	-12	-8	x	x	1
CC(=O)c1cccc(NC(=O)c2ccc(N(Cc3ccccc3C)S(C)(=O)=O)cc2)c1	4	-2	-9	x	x	-1
O=C(Nc1cccc2ccccc12)c1ccc([N+](=O)[O-])o1	-1	-31	3	-14	69*	0
COc1ccc(CCNS(=O)(=O)c2cn(C)nc2C)cc1OC	-1	21	-6	-10	2	2
C[C@H](CO)N1C[C@H](C)[C@@H](CN(C)S(=O)(=O)c2ccc(Cl)cc2)Oc2ccc(NS(=O)(=O)c3ccc(F)cc3)cc2C1=O	-7	-3	x	-28[16.7 µM]	x	x
COc1ccccc1N1CCN(c2nc(C)nc3c2oc2ccccc23)CC1	11	-32	-2	63*	x	0
C[C@H](CO)N1C[C@H](C)[C@@H](CN(C)S(=O)(=O)c2ccccc2)Oc2ccc(NC(=O)Cc3ccccc3)cc2CC1=O	-1	2	x	27[16.7 µM]	9	x
Cc1ccc2c(C)nc(Nc3nc(CSc4nnnn4-c4ccccc4)cc(=O)[nH]3)nc2c1	x	-6	u	70*	x	-3
C[C@@H]1COCc2cnnn2CC[C@@H](Cc2ccccc2)C(=O)N1	x	13	x	x	x	x
C[C@@H]1CCCCO[C@H](CN(C)C(=O)Nc2ccc(F)cc2)[C@@H](C)CN([C@H](C)CO)C(=O)c2cc(NS(=O)(=O)c3ccc(Cl)cc3)ccc2O1	2	-6	x	-87[16.7 µM]	-14	x
COc1ccc(NC(=O)Cn2nnc(C(=O)NCc3ccco3)c2N)cc1	3	-4	4	-2	2	x
CN1CCN(c2ccc(NC(=S)NC(=O)c3cccc4c(Cl)cccc34)cc2)CC1	8	-3	49*	-14	-16	0
